ChEMBL document CHEMBL2390903, “Anti-tubercular agents. Part 7: a new class of diarylpyrrole-oxazolidinone conjugates as antimycobacterial agents” (Eur J Med Chem, 2013)
Values after ≈ are worked out from the molar mass of the structure shown.

Assays:
Micrococcus luteus [1] = assay: Antibacterial activity against Micrococcus luteus MTCC 2470 assessed as growth inhibition at 20 ug/mL after 24 hrs; assay type: functional; conditions: MTCC 2470, 24 h, read-out: IZ
Bacillus subtilis [2] = assay: Antibacterial activity against Bacillus subtilis MTCC 121 assessed as growth inhibition after 24 hrs by agar dilution method; assay type: functional; conditions: MTCC 121, 24 h
Micrococcus luteus [3] = assay: Antibacterial activity against Micrococcus luteus MTCC 2470 assessed as growth inhibition after 24 hrs by agar dilution method; assay type: functional; conditions: MTCC 2470, 24 h
Staphylococcus [4] = assay: Antibacterial activity against 16-membered ring macrolide- lincosamide-streptogramin B-resistant Staphylococcus MTCC 2940 assessed as growth inhibition at 20 ug/mL after 24 hrs; assay type: functional; conditions: MTCC 2940, 24 h, read-out: IZ
Staphylococcus [5] = assay: Antibacterial activity against 16-membered ring macrolide- lincosamide-streptogramin B-resistant Staphylococcus MTCC 2940 assessed as growth inhibition after 24 hrs by agar dilution method; assay type: functional; conditions: MTCC 2940, 24 h
Staphylococcus aureus [6] = assay: Antibacterial activity against Staphylococcus aureus MTCC 96 assessed as growth inhibition at 20 ug/mL after 24 hrs; assay type: functional; conditions: MTCC 96, 24 h, read-out: IZ
Staphylococcus aureus [7] = assay: Antibacterial activity against Staphylococcus aureus MTCC 96 assessed as growth inhibition after 24 hrs by agar dilution method; assay type: functional; conditions: MTCC 96, 24 h
Pseudomonas aeruginosa = assay: Antibacterial activity against Pseudomonas aeruginosa MTCC 2453 assessed as growth inhibition after 24 hrs by agar dilution method; assay type: functional; conditions: MTCC 2453, 24 h
Escherichia coli = assay: Antibacterial activity against Escherichia coli MTCC 739 assessed as growth inhibition after 24 hrs by agar dilution method; assay type: functional; conditions: MTCC 739, 24 h
Bacillus subtilis [8] = assay: Antibacterial activity against Bacillus subtilis MTCC 121 assessed as growth inhibition at 20 ug/mL after 24 hrs; assay type: functional; conditions: MTCC 121, 24 h, read-out: IZ
[9] = system: Mycobacterium tuberculosis; assay: Antitubercular activity against Mycobacterium tuberculosis H37Rv assessed as growth inhibition after 2 to 3 weeks by broth microdilution method; assay type: functional
Procedure, shortened: (§1)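 Primary screen of all compounds against H37Rv at a single concentration in triplicate by microplate dilution. Actives then went to MIC determination by broth microdilution against H37Rv, rifampicin-resistant and XDR-1 isolates. Plates incubated 2–3 weeks at 37 °C in a CO2 incubator. MIC read visually as absence of growth turbidity. Rifampicin and linezolid served as reference drugs.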

[10] = system: Mycobacterium tuberculosis; assay: Antitubercular activity against Mycobacterium tuberculosis XDR-1 assessed as growth inhibition after 2 to 3 weeks by broth microdilution method; assay type: functional; procedure, shortened: as §1
[11] = Cytotoxicity against mouse J744 cells assessed as growth inhibition at 40 ug/mL after 24 hrs by MTT assay relative to control; assay type: cell-based; conditions: read-out: GI
Procedure, shortened: (§2)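 Mouse J-774 macrophages exposed to test material (40) in RPMI with 10% FCS for 24 h at 37 °C under CO2. MTT then added with a further 3 h incubation. Formazan absorbance read at […]. Percent cytotoxicity calculated relative to untreated cells.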

[12] = Selectivity index, ratio of IC50 for mouse J744 cells to MIC for Mycobacterium tuberculosis H37Rv; assay type: functional
[13] = Cytotoxicity against mouse J744 cells assessed as growth inhibition after 24 hrs by MTT assay; assay type: cell-based; conditions: J744, 24 h; procedure, shortened: as §2

Row | SMILES | zone of inhibition at 20 µg/mL (Micrococcus luteus [1]) | MIC (Bacillus subtilis [2]) | MIC (Micrococcus luteus [3]) | zone of inhibition at 20 µg/mL (Staphylococcus [4]) | MIC (Staphylococcus [5]) | zone of inhibition at 20 µg/mL (Staphylococcus aureus [6]) | MIC (Staphylococcus aureus [7]) | MIC (Pseudomonas aeruginosa) | MIC (Escherichia coli) | zone of inhibition at 20 µg/mL (Bacillus subtilis [8]) | MIC [9] | MIC [10] | inhibition at 24 h, 40 ug/mL [11] | Selectivity Index [12] | IC50 [13]
1 | CC(=O)NC[C@H]1CN(c2ccc(N3CCN(Cc4cc(-c5cccc(Cl)c5)n(-c5ccccc5F)c4C)CC3)c(F)c2)C(=O)O1 | 27 mm | 1.5 µg/mL (≈ 2.37 µM) | 1.5 µg/mL (≈ 2.37 µM) | 23 mm | 2 µg/mL (≈ 3.15 µM) | 18 mm | 0.5 µg/mL (≈ 0.788 µM) | > 40 µg/mL | > 40 µg/mL | 18 mm | 8 µg/mL (≈ 12.6 µM) | > 16 µg/mL | – | – | –
2 | CC(=O)NC[C@H]1CN(c2ccc(N3CCN(Cc4cc(-c5ccc(C(C)C)cc5)n(-c5ccc(F)cc5F)c4C)CC3)c(F)c2)C(=O)O1 | 18 mm | 1.5 µg/mL (≈ 2.27 µM) | 3 µg/mL (≈ 4.55 µM) | 15 mm | 6 µg/mL (≈ 9.09 µM) | 16 mm | 2 µg/mL (≈ 3.03 µM) | > 40 µg/mL | > 40 µg/mL | 12 mm | 4 µg/mL (≈ 6.06 µM) | 16 µg/mL (≈ 24.3 µM) | 40.2% | >10 | > 40 µM
3 | CC(=O)NC[C@H]1CN(c2ccc(N3CCN(Cc4cc(-c5ccccc5C)n(-c5ccc(F)cc5)c4C)CC3)c(F)c2)C(=O)O1 | – | 3 µg/mL (≈ 4.89 µM) | 1.5 µg/mL (≈ 2.44 µM) | – | 5 µg/mL (≈ 8.15 µM) | – | 1.5 µg/mL (≈ 2.44 µM) | > 40 µg/mL | > 40 µg/mL | – | – | – | – | – | –
4 | Cc1ccccc1-c1cc(CN2CCN(c3ccc(N4C[C@H](Cn5cc(-c6cncn6C)nn5)OC4=O)cc3F)CC2)c(C)n1-c1ccc(F)cc1 | – | > 30 µg/mL | > 30 µg/mL | – | > 30 µg/mL | – | 10 µg/mL (≈ 14.2 µM) | > 40 µg/mL | > 40 µg/mL | – | 2 µg/mL (≈ 2.84 µM) | 8 µg/mL (≈ 11.4 µM) | 49.3% | >10 | > 40 µM
5 | Cc1c(CN2CCN(c3ccc(N4C[C@H](Cn5cc(-c6ccccc6)nn5)OC4=O)cc3F)CC2)cc(-c2cccc(Cl)c2)n1-c1ccccc1F | – | > 40 µg/mL | 8 µg/mL (≈ 11.1 µM) | – | 10 µg/mL (≈ 13.9 µM) | – | > 40 µg/mL | > 40 µg/mL | > 40 µg/mL | – | > 16 µg/mL | > 16 µg/mL | – | – | –
6 | Cc1c(CN2CCN(c3ccc(N4C[C@H](Cn5cc(-c6ccccc6)nn5)OC4=O)cc3F)CC2)cc(-c2ccc(Cl)c(F)c2)n1-c1ccc(OC(F)(F)F)cc1 | – | > 40 µg/mL | 8 µg/mL (≈ 9.95 µM) | – | > 40 µg/mL | – | > 40 µg/mL | > 40 µg/mL | > 40 µg/mL | – | > 16 µg/mL | > 16 µg/mL | – | – | –
7 | Cc1ccc(-c2cc(CN3CCN(c4ccc(N5C[C@H](Cn6cc(-c7ccccc7)nn6)OC5=O)cc4F)CC3)c(C)n2-c2ccc(Cl)c(Cl)c2)cc1 | 17 mm | 2.5 µg/mL (≈ 3.33 µM) | 0.5 µg/mL (≈ 0.666 µM) | 19 mm | 9 µg/mL (≈ 12 µM) | 21 mm | 8 µg/mL (≈ 10.7 µM) | > 40 µg/mL | > 40 µg/mL | 14 mm | > 16 µg/mL | > 16 µg/mL | – | – | –
8 | Cc1c(CN2CCN(c3ccc(N4C[C@H](Cn5cc(-c6ccccc6)nn5)OC4=O)cc3F)CC2)cc(-c2ccc(F)cc2F)n1-c1cc(F)ccc1Br | – | – | – | – | – | – | – | – | – | – | > 16 µg/mL | > 16 µg/mL | – | – | –
9 | Cc1cccc(-c2cn(C[C@H]3CN(c4ccc(N5CCN(Cc6cc(-c7ccccc7C)n(-c7ccc(F)cc7)c6C)CC5)c(F)c4)C(=O)O3)nn2)c1 | – | 9 µg/mL (≈ 12.6 µM) | > 40 µg/mL | – | > 40 µg/mL | – | > 40 µg/mL | > 40 µg/mL | > 40 µg/mL | – | > 16 µg/mL | > 16 µg/mL | – | – | –
10 | CC(=O)NC[C@H]1CN(c2ccc(N3CCN(Cc4cc(-c5ccc(F)cc5F)n(-c5cc(F)ccc5Br)c4C)CC3)c(F)c2)C(=O)O1 | 19 mm | 2.5 µg/mL (≈ 3.5 µM) | 5 µg/mL (≈ 7 µM) | 18 mm | 5 µg/mL (≈ 7 µM) | 20 mm | 3 µg/mL (≈ 4.2 µM) | > 40 µg/mL | > 40 µg/mL | 14 mm | 8 µg/mL (≈ 11.2 µM) | > 16 µg/mL | – | – | –
